NR2E3 ag-1: NR2E3 agonists in two-hybrid cells, primary screen, cell-based, luminescence, CHO-S, Gal4-NCOR/VP16-NR2E3; Photoreceptor-specific nuclear receptor (Homo sapiens), Q9Y5X4; luciferase; inhibition of corepressor binding, % at 3.98 µM; hit rate 0.35% among 360,000;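 active means inhibition above the mean of all tested compounds plus 3 SD, cut at about 70% in these data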;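 further: higher means lower luciferase signal from less NR2E3 corepressor binding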
GalR3 antagonist: GalR3 antagonists in HEK293 cells, primary screen, cell-based, fluorescence readout. inhibition, % at 3 µM. AID 651719, 2012. Galanin receptor type 3 (Homo sapiens), O60755. hit rate 0.44% among 360,000. HEK293 GalR3-CNG cAMP membrane potential fluorescence; galR3 body fused to GalR1 C-terminus;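 active means inhibition above the screen-wide average plus 3 SD, cut at about 13% in these data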;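 further: forskolin and galanin both at EC90 stimulate the cells; cAMP rise reported by CNG channel membrane potential dye signal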
Target sequence (O60755 1-299 limits assumed): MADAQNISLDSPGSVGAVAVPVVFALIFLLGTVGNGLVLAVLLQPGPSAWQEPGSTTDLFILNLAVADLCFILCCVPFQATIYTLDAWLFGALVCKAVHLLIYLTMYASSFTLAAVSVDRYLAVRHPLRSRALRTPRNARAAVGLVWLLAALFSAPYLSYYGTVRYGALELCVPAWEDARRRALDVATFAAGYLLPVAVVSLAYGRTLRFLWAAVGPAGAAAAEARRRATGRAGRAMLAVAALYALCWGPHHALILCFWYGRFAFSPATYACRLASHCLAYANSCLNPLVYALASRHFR
Env fusion inh: inhibitors of HIV-1 Env-driven cell-cell fusion, primary screen, HeLa-JRFL effector, CEM21 target cells, luciferase | hit rate 1.1% among 360,000 | inhibition, % at 12.3 µM | AID 651610, 2012;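 active means mean replicate inhibition score of at least 50 and every replicate individually at or above 50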
NR2E3 ag-2: inhibitors of NR2E3-RetCOR corepressor binding, primary screen, NR2E3 agonist project, biochemical, TR-FRET, GST-NR2E3, biotin-RetCOR | hit rate 0.12% among 320,000 | Photoreceptor-specific nuclear receptor (Homo sapiens), Q9Y5X4 | AID 2300, 2010 | inhibition of corepressor binding, % at 4.78 µM | 1536-well;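 active means percent inhibition above the cutoff of mean plus 3 SD of all tested compounds, set per screening campaign, cut at about 20% in these data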
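system = GST-tagged NR2E3 plus biotinylated RetCOR corepressor | input = 1.35 nM GST-NR2E3 | also added = 7 nM biotin-RetCOR | schedule = 5 h incubation at 4 °C | measured by = TR-FRET with europium anti-GST and streptavidin-D2, 340 nm excitation | read-out = percent loss of FRET ratio relative to control wells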
FXN GAA850 act: FXN promoter activators, primary screen, cell-based, luciferase luminescence, HEK293 lucGAA850 | activation, % at 6 µM | hit rate 0.56% among 360,000 | HEK293 lucGAA850 FXN promoter luciferase reporter, 24 h; percent of 10 µM SAHA response;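 active means activation above the average of all compounds screened plus 3 SD, cutoff fixed separately per campaign, cut at about 7.5% in these data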
V-ATPase pH: regulators of yeast V-ATPase proton pumping, primary screen, pHLuorin cytosolic pH fluorescence; S. cerevisiae; response, % at 10 µM; hit rate 0.37% among 350,000; in the data active means response mostly above about 7.3%, no sharp cut-off; inactive means mostly below about 5.4%; further: actives read high
NR2E3 ag conf: NR2E3 agonist confirmation in cells, cell-based, luminescence, CHO-S two-hybrid | shares compounds with NR2E3 ag-1 | inhibition, % at 3.98 µM | CHO-S mammalian two-hybrid NR2E3-NCOR, luciferase luminescence | hit rate 51% among 2,300;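 active means average inhibition above a cutoff equal to the mean inhibition of all tested compounds plus one SD, cut at about 70% in these data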
VP16 counter: GAL4-VP16 reporter modulators, confirmation, counter-screen for NR2E3 agonist project, cell-based, luminescence, CHO-S, high throughput; CHO-S GAL4-VP16 luciferase reporter; hit rate 29% among 2,300; AID 624379, 2012; inhibition, % at 3.98 µM; shares compounds with NR2E3 ag-1;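 active means mean inhibition above a cutoff equal to the average over all tested compounds plus one standard deviation, cut at about 70% in these data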;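 further: luciferase from a UAS reporter driven by GAL4-VP16 transactivation; higher means less reporter light so more repression of VP16 activity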
Large screens that a line does not name were inactive (follow-up assays come after a bar, where shown). In the library only some 2.2% were active in any assay of this set; here they are far more common.

Nc1nc(-c2ccccn2)nc(N)c1Cc1c(F)cccc1Cl	NR2E3 ag-1 86 | NR2E3 ag conf 98 | VP16 counter inactive
Cc1nc2c(-c3ccc(F)cc3)cnn2c(N)c1-c1ccccc1	NR2E3 ag-1 77 | NR2E3 ag conf inactive | VP16 counter inactive
COc1ccc(-c2nc3ccccc3n2Cc2ccccc2)cc1	none (no result: Env fusion inh)
COc1cnc(-c2ccccn2)nc1Sc1c(Cl)cccc1Cl	NR2E3 ag-1 91 | NR2E3 ag conf inactive | VP16 counter inactive
Cc1ccc(S(=O)(=O)Nc2cccc3cccnc23)c([N+](=O)[O-])c1	NR2E3 ag-1 76 | NR2E3 ag conf inactive | VP16 counter inactive
C[C@H](CO)N1C[C@H](C)[C@H](CN(C)S(=O)(=O)c2cn(C)cn2)OCCCC[C@H](C)Oc2ccc(NS(=O)(=O)c3cn(C)cn3)cc2C1=O	none (no result: NR2E3 ag-1, GalR3 antagonist, NR2E3 ag-2, FXN GAA850 act, V-ATPase pH)
O=C(C[C@H]1C[C@@H]2c3cc(NC(=O)Cc4ccncc4)ccc3O[C@@H]2[C@H](CO)O1)NCC1CC1	none (no result: NR2E3 ag-1, GalR3 antagonist, NR2E3 ag-2, FXN GAA850 act, V-ATPase pH)
C[C@H]1CN([C@@H](C)CO)C(=O)c2cc(C#CC3CC3)cnc2O[C@@H]1CN(C)S(C)(=O)=O	none (no result: NR2E3 ag-1, GalR3 antagonist, NR2E3 ag-2, FXN GAA850 act, V-ATPase pH)
COc1ccc(-c2nsc3c(N4CCCCC4C)ncnc23)cc1 (stereo not given)	NR2E3 ag-1 94 | NR2E3 ag conf 84 | VP16 counter 72
Cc1ccc2oc(/N=C(\N)NC(=O)C(C)(C)C)nc2c1	NR2E3 ag-1 91 | NR2E3 ag conf 92 | VP16 counter inactive
O=C(NCCc1ccccc1)C1COc2ccccc2O1 (stereo not given)	none
COc1nc(C)ccc1-c1noc(-c2ccccn2)n1	none (no result: GalR3 antagonist, Env fusion inh)
Cc1nnc(NC(=O)Oc2ccccc2)s1	none (no result: Env fusion inh)
C[C@@H]1CCCCO[C@H](CN(C)C)[C@@H](C)CN([C@@H](C)CO)C(=O)c2cc(NC(=O)Nc3ccccc3)ccc2O1	none (no result: NR2E3 ag-1, GalR3 antagonist, NR2E3 ag-2, FXN GAA850 act, V-ATPase pH)
Cc1ccc(C)c(NC(=S)NCC(c2ccccc2)N(C)C)c1 (stereo not given)	none | NR2E3 ag conf inactive | VP16 counter inactive
O=S(=O)(Nc1cccc2cccnc12)c1ccccc1	NR2E3 ag-1 86 | NR2E3 ag conf inactive | VP16 counter inactive
Nc1nc(-c2ccccn2)nc(N)c1Cc1ccc(Cl)cc1Cl	NR2E3 ag-1 91, V-ATPase pH 11 | NR2E3 ag conf 100 | VP16 counter inactive
CC1(Cc2cc(Cl)ccc2C(F)(F)F)C(=O)Nc2cc(F)ccc21 (stereo not given)	none (no result: GalR3 antagonist, Env fusion inh, NR2E3 ag-2, V-ATPase pH)
CO[C@H]1CN(C)C(=O)c2ccc(NS(=O)(=O)c3cn(C)cn3)cc2OC[C@H](C)N(CC2CC2)C[C@@H]1C	none (no result: NR2E3 ag-1, GalR3 antagonist, NR2E3 ag-2, FXN GAA850 act, V-ATPase pH)
COc1cccc(NC(=O)C[C@H]2CC[C@@H]3[C@H](COc4ccc(NC(=O)C5CCCCC5)cc4C(=O)N3C)O2)c1	none (no result: NR2E3 ag-1, GalR3 antagonist, NR2E3 ag-2, FXN GAA850 act, V-ATPase pH)
C[C@H](CO)N1C[C@H](C)[C@H](CN(C)Cc2ccc(Oc3ccccc3)cc2)Oc2ccc(NC(=O)Nc3ccccc3)cc2C1=O	none (no result: NR2E3 ag-1, GalR3 antagonist, NR2E3 ag-2, FXN GAA850 act, V-ATPase pH)
COc1ccc(NC(=O)CSCC(=O)Nc2cc(Cl)ccc2N2CCOCC2)cc1	none
COc1ccc(/C=N/N=C2\CC3CCC2(C)C3(C)C)cc1O (stereo not given)	NR2E3 ag-1 74 (no result: Env fusion inh) | NR2E3 ag conf inactive | VP16 counter inactive
CCCC(=O)c1ccc(N2CCN(C(=O)c3ccccc3Br)CC2)c(F)c1	NR2E3 ag-1 84 (no result: Env fusion inh) | NR2E3 ag conf 74 | VP16 counter inactive
C[C@@H]1CN([C@H](C)CO)C(=O)c2cc(NC(=O)CCN3CCOCC3)ccc2O[C@H]1CN(C)Cc1ccc(Cl)c(Cl)c1	none (no result: NR2E3 ag-1, GalR3 antagonist, NR2E3 ag-2, FXN GAA850 act, V-ATPase pH)
O=C1C=CC(=O)c2c(O)c(N3CCN(CCO)CC3)c(Cl)c(O)c21	none (no result: NR2E3 ag-2)

Compound activity as filed in PubChem BioAssay.
